Test results: ChEMBL document CHEMBL1123648, “Synthesis, chemical reactivity, and antileukemic activity of 5-substituted 6,7-bis(hydroxymethyl)pyrrolo[1,2-c]thiazole biscarbamates and the corresponding sulfoxides and sulfones” (1987)

Legend:
[1] = Percent increase in life span of test animals compared to untreated tumor-bearing control group A animals at a dose of 50 mg/kg; assay type: functional; conditions: Mus musculus
[2] = test system: P388; assay: Log cell population relative to cell population at the beginning of treatment compared to control group C at a dose of 50 mg/kg; assay type: functional, Mus musculus
[3] = test system: P388; assay: Log cell population relative to cell population at the beginning of treatment compared to control group C at a dose of 25 mg/kg; assay type: functional, Mus musculus
[4] = test system: P388; assay: Log cell population relative to cell population at the beginning of treatment compared to control group C at a dose of 6.25 mg/kg; assay type: functional, Mus musculus
[5] = Percent increase in life span of test animals compared to untreated tumor-bearing control group A animals at a dose of 25 mg/kg; assay type: functional; conditions: Mus musculus
[6] = test system: P388; assay: Log cell population relative to cell population at the beginning of treatment compared to control group B at a dose of 6.25 mg/kg; assay type: functional, Mus musculus
[7] = Toxicity day survivors expressed as number of animals that survived to day five/ number of test animals under control group C at a dose of 25 mg/kg; 6 survived out of 6; assay type: functional, Mus musculus
[8] = Toxicity day survivors expressed as number of animals that survived to day five/ number of test animals under control group A at a dose of 12.5 mg/kg; 6 survived out of 6; assay type: functional, Mus musculus
[9] = Antileukemic activity against Murine P388 lymphocytic leukemia, body weight difference of the test animals compared to control group B animals at a dose of 12.5 mg/kg; assay type: functional, Mus musculus; parameters: unit not given here
How it was run: (§1)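 CD2F1 mice implanted intraperitoneally with ascitic fluid carrying ca. 1×10^6 P388 cells, under the NCI protocol. Dosing was intraperitoneal, starting 24 h after inoculation, then every 24 h for five doses in total. The body weight difference of treated mice is taken against untreated controls. Toxicity day survivors are the mice alive at day five out of those tested.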

[10] = Antileukemic activity against Murine P388 lymphocytic leukemia, body weight difference of the test animals compared to control group A animals at a dose of 6.25 mg/kg; assay type: functional, Mus musculus; how it was run: as §1
[11] = Antileukemic activity against Murine P388 lymphocytic leukemia, body weight difference of the test animals compared to control group C animals at a dose of 100 mg/kg; assay type: functional, Mus musculus; parameters: unit not given here; how it was run: as §1
[12] = Toxicity day survivors expressed as number of animals that survived to day five/ number of test animals under control group A at a dose of 100 mg/kg; 6 survived out of 6; assay type: functional, Mus musculus
[13] = test system: P388; assay: Percent increase in life span of test animals compared to untreated tumor-bearing control group B animals at a dose of 50 mg/kg; assay type: functional; conditions: Mus musculus
[14] = Percent increase in life span of test animals compared to untreated tumor-bearing control group B animals at a dose of 25 mg/kg; assay type: functional; conditions: Mus musculus
[15] = Antileukemic activity against Murine P388 lymphocytic leukemia, body weight difference of the test animals compared to control group B animals at a dose of 50 mg/kg; assay type: functional, Mus musculus; parameters: unit not given here; how it was run: as §1
[16] = Antileukemic activity against Murine P388 lymphocytic leukemia, body weight difference of the test animals compared to control group B animals at a dose of 100 mg/kg; assay type: functional, Mus musculus; parameters: unit not given here; how it was run: as §1
[17] = Antileukemic activity against Murine P388 lymphocytic leukemia and toxicity day survivors expressed as number of animals that survived to day five/ number of test animals under control group B at a dose of 6.25 mg/kg; 6 survived out of 6; assay type: functional, Mus musculus
[18] = Antileukemic activity against Murine P388 lymphocytic leukemia, body weight difference of the test animals compared to control group A animals at a dose of 100 mg/kg; assay type: functional, Mus musculus; parameters: unit not given here; how it was run: as §1
[19] = Toxicity day survivors expressed as number of animals that survived to day five/ number of test animals under control group C at a dose of 6.25 mg/kg; 6 survived out of 6; assay type: functional, Mus musculus
[20] = Log cell population relative to cell population at the beginning of treatment compared to control group C at a dose of 100 mg/kg; assay type: functional, Mus musculus
[21] = Percent increase in life span of test animals compared to untreated tumor-bearing control group B animals at a dose of 100 mg/kg; assay type: functional; conditions: Mus musculus
[22] = Percent increase in life span of test animals compared to untreated tumor-bearing control group B animals at a dose of 6.25 mg/kg; assay type: functional; conditions: Mus musculus
[23] = Antileukemic activity against Murine P388 lymphocytic leukemia, body weight difference of the test animals compared to control group B animals at a dose of 25 mg/kg; assay type: functional, Mus musculus; parameters: unit not given here; how it was run: as §1
[24] = Toxicity day survivors expressed as number of animals that survived to day five/ number of test animals under control group B at a dose of 12.5 mg/kg; 6 survived out of 6; assay type: functional, Mus musculus
[25] = Toxicity day survivors expressed as number of animals that survived to day five/ number of test animals under control group A at a dose of 6.25 mg/kg; 6 survived out of 6; assay type: functional, Mus musculus
[26] = test system: P388; assay: Log cell population relative to cell population at the beginning of treatment compared to control group B at a dose of 12.5 mg/kg; assay type: functional, Mus musculus
[27] = Toxicity day survivors expressed as number of animals that survived to day five/ number of test animals under control group C at a dose of 100 mg/kg; 6 survived out of 6; assay type: functional, Mus musculus
[28] = Antileukemic activity against Murine P388 lymphocytic leukemia, body weight difference of the test animals compared to control group C animals at a dose of 50 mg/kg; assay type: functional, Mus musculus; parameters: unit not given here; how it was run: as §1
[29] = Toxicity day survivors expressed as number of animals that survived to day five/ number of test animals under control group B at a dose of 50 mg/kg; 6 survived out of 6; assay type: functional, Mus musculus
[30] = Percent increase in life span of test animals compared to untreated tumor-bearing control group A animals at a dose of 6.25 mg/kg; assay type: functional; conditions: Mus musculus
[31] = test system: P388; assay: Log cell population relative to cell population at the beginning of treatment compared to control group A at a dose of 50 mg/kg; assay type: functional, Mus musculus
[32] = Antileukemic activity against Murine P388 lymphocytic leukemia, body weight difference of the test animals compared to control group A animals at a dose of 25 mg/kg; assay type: functional, Mus musculus; parameters: unit not given here; how it was run: as §1
[33] = test system: P388; assay: Log cell population relative to cell population at the beginning of treatment compared to control group B at a dose of 25 mg/kg; assay type: functional, Mus musculus
[34] = Antileukemic activity against Murine P388 lymphocytic leukemia and toxicity day survivors expressed as number of animals that survived to day five/ number of test animals under control group C at a dose of 50 mg/kg; 6 survived out of 6; assay type: functional, Mus musculus
[35] = Antileukemic activity against Murine P388 lymphocytic leukemia, body weight difference of the test animals compared to control group A animals at a dose of 50 mg/kg; assay type: functional, Mus musculus; parameters: unit not given here; how it was run: as §1
[36] = Log cell population relative to cell population at the beginning of treatment compared to control group A at a dose of 100 mg/kg; assay type: functional, Mus musculus
[37] = Antileukemic activity against Murine P388 lymphocytic leukemia, body weight difference of the test animals compared to control group C animals at a dose of 6.25 mg/kg; assay type: functional, Mus musculus; how it was run: as §1
[38] = Toxicity day survivors expressed as number of animals that survived to day five/ number of test animals under control group A at a dose of 50 mg/kg; 6 survived out of 6; assay type: functional, Mus musculus
[39] = Antileukemic activity against Murine P388 lymphocytic leukemia and toxicity day survivors expressed as number of animals that survived to day five/ number of test animals under control group B at a dose of 25 mg/kg; 6 survived out of 6; assay type: functional, Mus musculus

Q: Which ILS at 50 mg/kg [1] does the source give for CC(C)NC(=O)OCc1c(COC(=O)NC(C)C)c(-c2ccc(Cl)c(Cl)c2)n2c1CCC2 here?
A: 97%

Q: And the KE [2]?
A: 5.27

Q: And the KE [3]?
A: 1.85

Q: And the KE [4]?
A: -0.55

Q: And the ILS at 25 mg/kg [5]?
A: 75%

Q: What about the KE [6] of the same compound?
A: 0.69

Q: What about the TDS [7] of the same compound?
A: 6

Q: And the TDS [8]?
A: 6

Q: And the BWD [9]?
A: -1.9

Q: What about the BWD [10] of the same compound?
A: 0

Q: And the BWD [11]?
A: -2.6

Q: And the TDS [12]?
A: 6

Q: What about the ILS at 50 mg/kg [13] of the same compound?
A: 95%

Q: And the ILS at 25 mg/kg [14]?
A: 66%

Q: What about the BWD [15] of the same compound?
A: -3.1

Q: What about the BWD [16] of the same compound?
A: -4.6

Q: And the TDS [17]?
A: 6

Q: What about the BWD [18] of the same compound?
A: -4.2

Q: What about the TDS [19] of the same compound?
A: 6

Q: And the KE [20]?
A: >6.68

Q: What about the ILS at 100 mg/kg [21] of the same compound?
A: -14%

Q: What about the ILS at 6.25 mg/kg [22] of the same compound?
A: 41%

Q: And the BWD [23]?
A: -2.2

Q: And the TDS [24]?
A: 6

Q: And the TDS [25]?
A: 6

Q: What about the KE [26] of the same compound?
A: 1.08

Q: And the TDS [27]?
A: 6

Q: And the BWD [28]?
A: -1.8

Q: What about the TDS [29] of the same compound?
A: 6

Q: What about the ILS at 6.25 mg/kg [30] of the same compound?
A: 51%

Q: And the KE [31]?
A: 4.35

Q: What about the BWD [32] of the same compound?
A: -1.7

Q: What about the KE [33] of the same compound?
A: 3.01

Q: What about the TDS [34] of the same compound?
A: 6

Q: And the BWD [35]?
A: -2.6

Q: And the KE [36]?
A: 0.8

Q: And the BWD [37]?
A: -1.1

Q: And the TDS [38]?
A: 6

Q: And the TDS [39]?
A: 6
